In the library only some 2.3% were active in any assay of this set; here they are far more common.
m-calpain inh: calpain II (pig) inhibition | inhibition, % at 16 µM | AID 1236 | 220,000 tested, 0.37% active | purified calpain II, fluorogenic peptide substrate, 30 min;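 active = inhibition above about 50%, limit read from the data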
NPY-Y1 PAM-ag: potentiators or agonists of human neuropeptide Y receptor Y1. NPY-Y1 expressing cells, potentiator/agonist activation. activation, % at 3.6 µM. 220,000 tested, 0.37% active; in the data active = activation above about 33%, passing the limit was not always enough;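 also: cells stimulated with NPY at EC10 then isoproterenol at EC100; 0% = low agonist plus stimulus and 100% = saturating agonist plus stimulus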
Target sequence (P25929 whole entry, looked up): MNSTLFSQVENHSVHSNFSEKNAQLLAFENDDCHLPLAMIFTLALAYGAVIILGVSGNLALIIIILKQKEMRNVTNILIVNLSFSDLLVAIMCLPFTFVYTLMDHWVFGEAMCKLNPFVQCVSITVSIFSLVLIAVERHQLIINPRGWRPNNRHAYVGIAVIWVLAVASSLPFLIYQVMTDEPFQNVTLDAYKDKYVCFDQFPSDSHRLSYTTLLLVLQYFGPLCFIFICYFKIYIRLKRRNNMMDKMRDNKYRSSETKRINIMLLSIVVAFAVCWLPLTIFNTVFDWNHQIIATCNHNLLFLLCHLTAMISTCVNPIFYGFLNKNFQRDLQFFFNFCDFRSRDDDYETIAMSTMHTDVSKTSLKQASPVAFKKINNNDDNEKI
NPY2 pot ag: potentiators or agonists of human neuropeptide Y receptor Y2; P49146; cells expressing NPY-Y2, potentiator/agonist read-out; activation, % at 3.6 µM; 220,000 tested, 0.45% active; AID 1359; in the data active = activation above about 27%;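 also: cells stimulated with NPY near EC25 plus isoproterenol at EC100; 0% = vehicle plus submaximal agonist and 100% = vehicle plus saturating agonist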
Target sequence (P49146 whole entry, looked up): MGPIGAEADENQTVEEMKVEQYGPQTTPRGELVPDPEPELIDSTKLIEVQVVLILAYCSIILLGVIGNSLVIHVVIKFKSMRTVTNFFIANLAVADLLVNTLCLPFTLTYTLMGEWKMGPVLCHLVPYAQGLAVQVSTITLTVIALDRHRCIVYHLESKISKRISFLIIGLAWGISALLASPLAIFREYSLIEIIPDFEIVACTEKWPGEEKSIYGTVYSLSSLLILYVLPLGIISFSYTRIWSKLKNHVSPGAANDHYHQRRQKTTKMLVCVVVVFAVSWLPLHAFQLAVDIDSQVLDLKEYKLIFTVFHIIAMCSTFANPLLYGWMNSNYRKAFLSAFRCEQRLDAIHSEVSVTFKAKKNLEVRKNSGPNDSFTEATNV
TbHK1 inh: blocks Trypanosoma brucei hexokinase 1 activity; recombinant TbHK1, G6PDH-coupled NADH A340; inhibition, % at 10 µM; 220,000 tested, 0.11% active; AID 1430;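 active = inhibition of 50% or more in the single-dose primary screen; inactive = inhibition below 50%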
NPY-Y1 antag: NPY-Y1 (human) receptor antagonism | P25929 | HEK293-CNG Y1 cells, membrane potential fluorescence; NPY at EC95, then isoproterenol | inhibition, % at 3.6 µM | 200,000 tested, 1% active;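 active = inhibition above the campaign mean inhibition of all tested compounds plus 3 SD, cut at about 20% in these data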;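 also: 0% = DMSO wells given NPY plus isoproterenol and 100% = isoproterenol alone without NPY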
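Material: HEK293 cells co-expressing NPY Y1 receptor and cyclic-nucleotide gated channel. Timing: compound incubation 1 h at room temperature, readout 45 min post-stimulation. Signal: fluorescence, membrane potential probe.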
NPY-Y2 antag: NPY-Y2 (human) receptor antagonism. AID 793. P49146. inhibition, % at 2.7 µM. NPY-Y2 expressing cells, antagonist mode. 140,000 tested, 0.99% active; in the data active = inhibition above about 17%;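 also: 0% = vehicle with agonist challenge and 100% = reference antagonist with challenge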
NPY-Y2 pot conf: confirmation of human NPY-Y2 receptor potentiators or agonists; shares compounds with NPY2 pot ag; cell-based NPY-Y2 potentiator/agonist assay; activation, % at 3.6 µM; 450 tested, 20% active; AID 1539; in the data active = activation above about 33%
NPY-Y1 potentiator: NPY-Y1 potentiation or agonism as NPY-Y2 counter-screen | Y1 HEK293-CNG cells, membrane potential fluorescence | 450 tested, 20% active | activation, % at 3.6 µM | shares compounds with NPY2 pot ag; in the data active = activation above about 45%;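 also: cells stimulated with submaximal NPY then isoproterenol with phosphodiesterase inhibitor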
NPY-Y1 agonist 2: human NPY-Y1 agonism as NPY-Y2 potentiator counter-screen; AID 1702; activation, % at 3.6 µM; shares compounds with NPY2 pot ag; 450 tested, 37% active; HEK293 Y1-CNGC, membrane potential fluorescence;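 active = activation above the mean of DMSO-only control wells plus 3 SD, cut at about 18% in these data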;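 also: cells stimulated with 1 µM isoproterenol plus the PDE inhibitor Ro 20-1724; 0% = isoproterenol with DMSO and no NPY and 100% = 40 nM NPY; Y1 agonists lower the membrane potential dye signal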
CNGC inh: blocks CNG channel activity, counter-screen for NPY-Y2 potentiators; shares compounds with NPY2 pot ag; HEK293-CNG parental, isoproterenol cAMP, membrane potential fluorescence; inhibition, % at 3.6 µM; 450 tested, 32% active;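 active = inhibition above the control-well mean plus 3 SD of those wells, cut at about 22% in these data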;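 also: 0% = DMSO with isoproterenol and 100% = DMSO without isoproterenol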
Y2 agonist ctr: activates human NPY-Y2 receptor in potentiator counter-screen; shares compounds with NPY2 pot ag; HEK293 Y2/CNGC cells, membrane potential fluorescence, agonist mode; activation, % at 3.6 µM; 450 tested, 56% active;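 active = activation above the mean of solvent-only control wells plus 3 SD, cut at about 10% in these data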;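 also: cells stimulated by isoproterenol with no NPY added so direct agonism is tested; 0% = DMSO with isoproterenol alone and 100% = NPY at EC100 plus isoproterenol; agonism lowers probe fluorescence through less cAMP and CNG channel opening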
An asterisk follows results filed as active; . = not tested or not shown.

SMILES	m-calpain inh	NPY-Y1 PAM-ag	NPY2 pot ag	TbHK1 inh	NPY-Y1 antag	NPY-Y2 antag	NPY-Y2 pot conf	NPY-Y1 potentiator	NPY-Y1 agonist 2	CNGC inh	Y2 agonist ctr
N#Cc1ccccc1Sc1ccccc1C(=O)OCC(N)=O	-21.6	-7.5	-5.1	-14.4	9.7	.	.	.	.	.	.
COC(=O)c1ccsc1NC(=O)C1=COCCO1	-9.6	-3.5	50.7*	-23.8	-8.7	0.4	-5.5	-3.3	-11.9	-9.4	-7.2
COc1ccc(S(N)(=O)=O)cc1C(=O)NCCCN1CCN(c2ccccc2OC)CC1	-4.3	13.3	76.3*	3.0	-1.5	1.6	-7.2	3.5	-16.9	-6.4	-1.2
CCc1ccc(/C(C)=N\Nc2ccc([N+](=O)[O-])cc2)cc1	10.5	37.5	39.0*	-0.6	-6.3	-4.3	20.0	27.2	24.3*	30.4*	29.6*
O=C(c1ccccc1)c1c2c(cc3sc4ccccc4[n+]13)-c1cccc3cccc-2c13	-8.1	35.1	40.5*	31.1	-7.3	3.9	50.6*	59.8*	53.6*	55.6*	60.2*
Cc1[nH]c2ccccc2c1/C=N/NC(=O)c1cccc(S(=O)(=O)Nc2cccc(C(F)(F)F)c2)c1	-215.1	39.5	42.2*	-5.0	-2.6	.	41.1*	60.0*	45.5*	35.0*	40.0*
O=C(COC(=O)/C=C/c1ccc2c(c1)OCO2)Nc1ccccc1	-59.7	-16.7	-21.6	-13.9	10.3	.	.	.	.	.	.
c1ccc(-c2cn(-c3ccccc3)c3[n+]2CCS3)cc1	32.6	11.1	-10.8	9.4	-1.0	.	.	.	.	.	.
Oc1ccc(Cl)cc1-c1cc(-c2ccco2)[nH]n1	4.5	41.1	28.7*	0.3	-7.3	-6.4	26.2	37.5	32.6*	23.6*	31.5*
COc1ccccc1NS(=O)(=O)c1cc(NC(=O)c2ccncc2)ccc1N1CCCC1	-64.5	12.4	4.8	-5.4	-0.5	.	.	.	.	.	.
Brc1ccc(C2Nc3cccc4cccc(c34)N2)s1	-33.0	-21.9	8.2	-5.5	-2.9	-0.6	.	.	.	.	.
CCN1C(=O)/C(=C2/C=Cc3ccccc3N2CC)SC1=S	2.9	35.2	33.1*	-6.1	-5.9	.	38.5*	47.5*	42.6*	35.7*	47.5*
CC(=O)SCCC(=O)Nc1ccccc1	0.7	26.4	43.7*	5.8	-15.6	-7.2	31.6	41.2	51.6*	37.2*	46.8*
Nc1c(-c2ccccc2)c(CSc2nc3ccccc3[nH]2)nn1-c1ccc(Cl)cc1	0.1	12.7	28.9*	15.1	2.6	1.6	32.6	29.1	16.8	20.7	33.0*
O=C(Nc1nc(-c2ccccc2)cs1)c1ccccc1NS(=O)(=O)c1ccc(F)cc1	-57.5	6.4	46.1*	3.2	11.5	0.2	5.3	-7.7	-6.9	12.4	6.3
O=C(NC1CCCC1)C(c1cccs1)N(Cc1ccco1)C(=O)Cn1nnc(-c2cccs2)n1 (configuration not stated)	-26.9	-28.3	-19.7	5.6	6.2	9.2	.	.	.	.	.
Cc1ccccc1Nc1c(-c2ccncc2)nc2ccc(Br)cn12	-13.8	30.5	47.5*	4.7	-0.7	0.3	71.4*	76.3*	57.6*	52.9*	69.7*
CSc1ncccc1C(=O)Nc1ccc2nc(C)sc2c1	-18.9	20.3	105.1*	-10.7	.	.	-4.8	0.0	-2.4	1.2	-4.7
COc1ccccc1CN(C(=O)c1ccco1)C(C(=O)NC1CCCC1)c1ccncc1 (configuration not stated)	-103.1	-4.4	9.9	-2.6	9.8	-2.1	.	.	.	.	.
COc1ccc(CN(CCC(c2ccccc2)c2ccco2)C(=O)c2ccco2)cc1 (configuration not stated)	-2.9	-37.6	0.2	5.0	12.6	5.1	.	.	.	.	.
C[N+](C)(C)CCN1C(=O)CSC1=O	8.9	26.9	82.5*	-4.2	.	.	-3.2	-1.4	-1.6	0.8	1.9
Nn1c(SCc2ccc(F)cc2)nnc1-c1ccncc1	-9.3	6.7	3.1	0.1	.	.	.	.	.	.	.
N/C(=N\OC(=O)Cc1ccccc1[N+](=O)[O-])c1cccnc1	-14.9	-5.7	6.3	-1.0	4.5	.	.	.	.	.	.
CCOC(=O)Cn1c(=O)oc2cc(S(=O)(=O)Nc3ccc(F)cc3)ccc21	7.1	31.3	35.8*	-3.0	-10.7	-1.5	16.4	20.3	21.8*	33.0*	11.7*
O=C(NCc1ccccc1)C(c1ccccc1)N(Cc1ccc2c(c1)OCO2)C(=O)Cc1cccs1 (configuration not stated)	14.5	5.9	2.9	12.6	6.2	5.8	.	.	.	.	.
SMILES	m-calpain inh	NPY-Y1 PAM-ag	NPY2 pot ag	TbHK1 inh	NPY-Y1 antag	NPY-Y2 antag	NPY-Y2 pot conf	NPY-Y1 potentiator	NPY-Y1 agonist 2	CNGC inh	Y2 agonist ctr
Clc1ccc(OCc2nnc(SCc3nc4ccccc4[nH]3)n2Cc2ccco2)cc1	-61.5	40.7	40.4*	0.8	-7.8	1.0	6.1	-1.4	-4.6	10.3	14.4*
COc1ccc(-c2cc(C(=O)Nc3ccc(O)cc3)c3ccccc3n2)cc1OC	-10.3	-14.3	-27.8	-0.9	.	.	.	.	.	.	.
Cc1sc2cc3c(c(C(=O)c4ccccc4)[n+]2c1C)-c1cccc2cccc-3c12	-43.1	15.6	30.6*	10.3	1.2	6.1	20.3	10.7	8.2	8.7	16.5*
O=[N+]([O-])c1ccccc1-c1cc(-c2cc(Cl)ccc2O)n[nH]1	13.8	35.8	31.1*	13.0	-9.4	-7.6	49.6*	59.4*	52.0*	54.1*	60.4*
CC(CNCC1CCCO1)COc1cccc2ccccc12 (configuration not stated)	2.2	-0.7	-0.3	3.9	3.0	3.6	.	.	.	.	.
COc1ccc(/C=c2/sc3n(c2=O)C(c2ccccc2OC)C2=C(N=3)c3ccccc3CC2)cc1O (configuration not stated)	-21.2	20.9	36.1*	-22.6	-8.9	0.6	12.4	25.1	17.8*	16.5	9.3
O=C(OCc1nnc(-c2ccccc2)o1)c1ccco1	-26.4	-3.2	-12.9	3.2	2.2	-2.2	.	.	.	.	.
Cc1ccc(O)c(-c2cc(-c3ccccc3[N+](=O)[O-])[nH]n2)c1	27.0	31.2	35.0*	24.4	-12.3	-6.9	34.5*	37.9	35.6*	33.4*	34.5*
C/C(CC(=O)Nc1ccc(Cl)c(C(F)(F)F)c1)=N\NC(=O)c1cc2ccccc2cc1O	-81.3	-6.4	-2.1	6.5	4.3	3.6	.	.	.	.	.
Brc1cccc(OCCCCN2CCCCC2)c1	-6.8	-33.5	-5.6	5.4	3.3	4.2	.	.	.	.	.
CCn1c(SCC(=O)N2CCN(c3ccc(F)cc3)CC2)nc2ccccc2c1=O	-37.2	0.0	2.6	1.2	-7.2	0.5	.	.	.	.	.

Assay outcomes as filed in PubChem.
